This is an account of results in ChEMBL document CHEMBL1157985, “Antiplasmodial and cytotoxic activity of natural bisbenzylisoquinoline alkaloids” (J Nat Prod, 1999).

Some results are limits rather than exact numbers.

Assay [1] can be described thus: Selectivity index, ratio of ED50 for human KB cells to IC50 for chloroquine-resistant Plasmodium falciparum W2. The class given is functional.
Assay [2] is described as follows: Selectivity index, ratio of ED50 for human KB cells to IC50 for […] Plasmodium falciparum D6. The class given is functional.
In assay [3] the test system is KB. The assay is described as follows: Cytotoxicity against human KB cells after 72 hrs by SRB assay. The class given is functional. Particulars: read-out: ED50 (the source's name). Summed up:
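KB-3 cells grown in DMEM with 10% FBS at 37 °C and 5% CO₂ to 60–70% confluence, then used 1 day after a medium change. Samples were dissolved in DMSO and serially diluted in 10% aqueous DMSO. 5×10⁴ cells were exposed for 72 h at 37 °C, then TCA-fixed, stained with 0.4% SRB and read at 515 nm. Zero-day control was subtracted and values expressed relative to solvent control; ED50 by nonlinear regression.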

The test system of assay [4] is Plasmodium falciparum. The assay is described as follows: Antiplasmodial activity against chloroquine-sensitive Plasmodium falciparum D6 infected human erythrocytes as [3H]hypoxanthine uptake after 24 hrs. The class given is functional, organism-based. An outline of the steps: (§1)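 P. falciparum (D6, W2) cultured in type A+ human erythrocytes, RPMI-1640 with NaHCO3, HEPES and 10% heat-inactivated human plasma, 37 °C under 5% O2/5% CO2/90% N2. Infected red cells at 0.5-1.0% parasitemia, 1.0% hematocrit exposed to compound, duplicate seven-point series, 24 h; then 0.5 μCi [3H]hypoxanthine per well for 18 h more. Filter harvest, scintillation counting; IC50 by nonlinear regression versus zero-drug controls.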

Assay [5] relates to Plasmodium falciparum. The experiment in a line: Antiplasmodial activity against chloroquine-resistant Plasmodium falciparum W2 infected human erythrocytes as [3H]hypoxanthine uptake after 24 hrs. The class given is functional, organism-based. Summed up: as §1

The IC50 is the concentration that inhibits the measured activity by half. Read a high IC50 as lower potency.

`COc1ccc2cc1Oc1ccc(cc1)C[C@@H]1NCCc3cc(OC)c4c(c31)Oc1cc3c(cc1O4)CCN(C)[C@H]3C2` [TRILOBINE]: the “Selectivity Index” value stood at 19 in assay [1] and 49 in assay [2]. Moreover, in assay [3], the EC50 was 8.3 µM. In addition, the IC50 is 169 nM in assay [4] and 451 nM in assay [5].

For `CN1CCc2cc3c4cc2[C@@H]1Cc1ccc(O)c(c1)Oc1ccc(cc1)C[C@H]1c2c(cc(O)c(c2O4)O3)CCN1C`, the “Selectivity Index” value in assay [1] amounted to 19; in assay [2], 55. For the same molecule, the EC50 in assay [3] worked out at 4.9 µM. The IC50 in assay [4] is 90 nM; in assay [5], 259 nM.

Turning to `COc1ccc2cc1Oc1ccc(cc1)C[C@H]1c3c(cc(OC)c4c3Oc3cc5c(cc3O4)CCN=C5C2)CCN1C`, the “Selectivity Index” value in assay [1] and in assay [2] was 11 throughout. In assay [3], the EC50 stood at 5 µM. Further, the IC50 in assay [4] was found to be 554 nM; in assay [5], 464 nM.

For the molecule `COc1ccc2cc1Oc1ccc(cc1)C[C@H]1c3cc(c(OC)cc3CC[N+]1(C)[O-])Oc1c(OC)c(OC)cc3c1[C@H](C2)N(C)CC3` (stereo not given in full), the “Selectivity Index” value in assay [1] is recorded as over 34; in assay [2], over 16. Besides, the EC50 in assay [3] was over 31.3 µM. Also, the IC50 in assay [4] turned out to be 1980 nM; in assay [5], 948 nM.

As to `COc1ccc2cc1Oc1ccc(cc1)C[C@@H]1NCCc3cc(OC)c(cc31)Oc1c(O)c(OC)cc3c1[C@@H](C2)N(C)CC3`, the “Selectivity Index” value in assay [1] worked out at 12; in assay [2], 23. Besides, in assay [3], the EC50 amounted to 2.7 µM. For the same molecule, the IC50 in assay [4] was found to be 118 nM; in assay [5], 218 nM.

With `COc1ccc2cc1Oc1ccc(cc1)C[C@H]1c3cc(c(OC)cc3CCN1C)Oc1c(OC)c(OC)cc3c1[C@H](C2)N(C)CC3` [FANCHININ], the “Selectivity Index” value in assay [1] was 22; in assay [2] it was 20. The EC50 in assay [3] was determined as 5.8 µM. Moreover, the IC50 in assay [4] stood at 288 nM; in assay [5] it was 257 nM.

Regarding `COc1ccc2cc1Oc1ccc(cc1)C[C@H]1c3cc(c(OC)cc3CCN1C)Oc1c(O)c(OC)cc3c1[C@H](C2)N(C)CC3` [FANGCHINOLINE], the “Selectivity Index” value was 30 in assay [1] and 51 in assay [2]. Further, in assay [3], the EC50 is 9.21 µM. For the same molecule, the IC50 in assay [4] stood at 179 nM; in assay [5], 306 nM.

In the case of `COc1cc2c3cc1Oc1c(OC)c(OC)cc4c1[C@@H](Cc1ccc(O)c(c1)Oc1ccc(cc1)C[C@@H]3N(C)CC2)NCC4`, the “Selectivity Index” value came out at 36 in assay [1] and 149 in assay [2]. Also, the EC50 in assay [3] was determined as 7.1 µM. Further, the IC50 in assay [4] came out at 47 nM; in assay [5], 193 nM.

`COc1ccc2cc1Oc1cc3c(nccc3cc1OC)Cc1ccc(cc1)COc1c(OC)cc3c(c1O)[C@H](C2)N(C)CC3`: the “Selectivity Index” value worked out at 220 in assay [1] and 130 in assay [2]. The EC50 in assay [3] was 14.7 µM. The IC50 came out at 115 nM in assay [4] and 66 nM in assay [5].

As to `COc1cc2c3c(c1O)Oc1cc4c(cc1O)CCN(C)[C@H]4Cc1ccc(O)c(c1)Oc1ccc(cc1)C[C@@H]2NCC3`, the entries for the “Selectivity Index” value in assay [1] and in assay [2] were 11 and 20, respectively. Moreover, in assay [3], the EC50 worked out at 17.8 µM. Also, the IC50 in assay [4] came to 883 nM; in assay [5] it was 1590 nM.

For `COc1ccc2cc1Oc1cc3c(cc1OC)CCN=C3Cc1ccc(cc1)Oc1c3c(cc4c1[C@@H](C2)N(C)CC4)OCO3`, the entries for the “Selectivity Index” value in assay [1] and in assay [2] were over 16.1 and over 6.8, respectively. Further, the EC50 in assay [3] is over 33.9 µM. Also, the IC50 in assay [4] is 4980 nM; in assay [5] it was 2100 nM.

As for `COc1cc2c3cc1Oc1c(O)c(OC)cc4c1[C@@H](Cc1ccc(cc1)Oc1cc(ccc1O)C[C@H]3N(C)CC2)N(C)CC4`, the “Selectivity Index” value came out at 82 in assay [1] and 300 in assay [2]. Further, in assay [3], the EC50 worked out at 8.6 µM. Also, the IC50 in assay [4] came to 29 nM; in assay [5], 105 nM.

Take `COc1ccc2cc1Oc1cc3c(cc1OC)CCN(C(C)=O)[C@H]3Cc1ccc(cc1)Oc1c3c(cc4c1[C@H](C2)N(C)CC4)OCO3`: the “Selectivity Index” value in assay [1] was 7; in assay [2] it was 3.6. Also, the EC50 in assay [3] was found to be 8.36 µM. Further, the IC50 was 2320 nM in assay [4] and 1200 nM in assay [5].

`COc1ccc2cc1Oc1cc3c(cc1OC)CCN[C@H]3Cc1ccc(cc1)Oc1c3c(cc4c1[C@@H](C2)N(C)CC4)OCO3`: the entries for the “Selectivity Index” value in assay [1] and in assay [2] were 13.3 and 7.5, respectively. In assay [3], the EC50 was found to be 8.8 µM. Moreover, the IC50 came out at 1270 nM in assay [4] and 662 nM in assay [5].

Consider `COc1ccc2cc1Oc1ccc(cc1)C[C@@H]1c3cc(c(OC)cc3CCN1C)Oc1c(OC)c(OC)cc3c1[C@@H](C2)N(C)CC3` [PHAEANTHINE], for which the “Selectivity Index” value in assay [1] came out at 22; in assay [2] it was 35. Besides, in assay [3], the EC50 came out at 10.8 µM. The IC50 in assay [4] came out at 305 nM; in assay [5] it was 498 nM.

For the molecule `COc1ccc2cc1Oc1ccc(cc1)C[C@H]1c3c(cc(OC)c(OC)c3Oc3cc4c(cc3OC)CCN(C)[C@@H]4C2)CCN1C` [OBABERINE], the “Selectivity Index” value is given as 40 in assay [1] and 37 in assay [2]. The EC50 in assay [3] was determined as 13.8 µM. Also, the figures for the IC50 in assay [4] and in assay [5] were 371 nM and 347 nM, respectively.

With `COc1cc2c3cc1Oc1cc(ccc1O)C[C@@H]1c4c(cc(OC)c(O)c4Oc4ccc(cc4)C[C@@H]3N(C)CC2)CC[N+]1(C)C.[Cl-]`, the “Selectivity Index” value in assay [1] is given as 2; in assay [2] it was over 2.1. In assay [3], the EC50 is over 32.8 µM. The IC50 in assay [4] is 15300 nM; in assay [5], over 16400 nM.

For the molecule `COc1cc2ccnc3c2cc1Oc1cc(ccc1O)C[C@H]1c2c(cc(OC)c(c2O)OCc2ccc(cc2)C3)CCN1C`, the “Selectivity Index” value in assay [1] was over 580; in assay [2], over 310. In assay [3], the EC50 is over 33.9 µM. In addition, the figures for the IC50 in assay [4] and in assay [5] were 110 nM and 59 nM, respectively.

In the case of `COc1cc2c(cc1O)[C@H](Cc1ccc(Oc3cc(C[C@@H]4c5cc(OC)c(OC)cc5CCN4C)ccc3OC)cc1)N(C)CC2`, the “Selectivity Index” value in assay [1] was over 140; in assay [2] it was over 150. The EC50 in assay [3] was over 32.1 µM. The IC50 in assay [4] came out at 213 nM; in assay [5], 227 nM.

For `COc1ccc2cc1Oc1ccc(cc1)C[C@@H]1c3cc(c(OC)cc3CCN1C)Oc1c(O)c(OC)cc3c1[C@@H](C2)N(C)CC3`, the “Selectivity Index” value was 61 in assay [1] and 186 in assay [2]. In addition, the EC50 in assay [3] was found to be 16.1 µM. In addition, the IC50 in assay [4] was 86 nM; in assay [5], 263 nM.

As to `COc1ccc2cc1Oc1ccc(cc1)C[C@H]1c3cc(c(OC)cc3CCN1C)Oc1c(OC)c(OC)cc3c1[C@@H](C2)N(C)CC3`, the “Selectivity Index” value stood at 120 in assay [1] and 40 in assay [2]. For the same molecule, in assay [3], the EC50 turned out to be 10.6 µM. The IC50 in assay [4] was determined as 260 nM; in assay [5], 88 nM.

On to `COc1cc2c3cc1Oc1cc(ccc1O)C[C@@H]1c4c(cc5c(c4Oc4ccc(cc4)C[C@@H]3N(C(C)=O)CC2)OCO5)CCN1C`, for which the “Selectivity Index” value in assay [1] was 2.2; in assay [2], 1.3. In addition, the EC50 in assay [3] came to 8.87 µM. The IC50 in assay [4] stood at 6890 nM; in assay [5] it was 4030 nM.

Consider `COc1cc2c3cc1Oc1c(O)c(OC)cc4c1[C@H](Cc1ccc(O)c(c1)Oc1ccc(cc1)C[C@@H]3N(C)CC2)N(C)CC4`, for which the entries for the “Selectivity Index” value in assay [1] and in assay [2] were 6 and 16, respectively. For the same molecule, the EC50 in assay [3] worked out at 3.7 µM. Also, the IC50 in assay [4] turned out to be 232 nM; in assay [5], 623 nM.

For `COc1cc2c3cc1Oc1c(O)c(OC)cc4c1[C@H](Cc1ccc(O)c(c1)Oc1ccc(cc1)C[C@H]3N(C)CC2)N(C)CC4`, the “Selectivity Index” value in assay [1] was determined as 29; in assay [2] it was 130. Moreover, the EC50 in assay [3] was 17.5 µM. Also, the concentration for half-maximal inhibition (IC50) came to 134 nM in assay [4] and 609 nM in assay [5].

In the case of `COc1ccc2cc1Oc1ccc(cc1)C[C@@H]1c3c(cc(OC)c(O)c3Oc3cc4c(cc3OC)CCN(C)[C@@H]4C2)CCN1C`, the entries for the “Selectivity Index” value in assay [1] and in assay [2] were 21 and 64, respectively. Further, the EC50 in assay [3] amounted to 4.11 µM. The results for the IC50 in assay [4] and in assay [5] were 64 nM and 192 nM, respectively.

Regarding `COc1cc2c(cc1O)[C@H](Cc1ccc(OC)c(Oc3ccc(C[C@H]4c5cc(OC)c(OC)cc5CCN4C)cc3)c1)N(C)CC2` [NEOTHALIBRINE], the “Selectivity Index” value in assay [1] was 75; in assay [2], 215. In assay [3], the EC50 was 10.1 µM. The IC50 was 47 nM in assay [4] and 135 nM in assay [5].

Regarding `COc1ccc2cc1Oc1ccc(cc1)C[C@H]1c3c(cc4c(c3Oc3cc5c(cc3OC)CCN(C)[C@@H]5C2)OCO4)CCN1C` [CEPHARANTHINE], the entries for the “Selectivity Index” value in assay [1] and in assay [2] were 20 and 42, respectively. The EC50 in assay [3] came out at 9.7 µM. For the same molecule, the half-maximal inhibitory concentration (IC50) in assay [4] stood at 231 nM; in assay [5] it was 478 nM.
